Screens from PubChem BioAssay.
Hep lipid drop – modulators of hepatic lipid droplet formation | AID 1656 | inhibition, % at 6.5 µM | AML12 mouse hepatocytes, oleate lipid droplets, BODIPY imaging | actives 0.4% (n = 240,000);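 active = lipid droplet intensity inhibited by at least 50%, with more than 500 cells counted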
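Material – mouse AML12 hepatocyte cell line, fixed after treatment · Compound dosing – one dose, 6.5 µM compound · Times – compound with oleate, overnight · Measured by – Image-based BODIPY and DAPI two-channel analysis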
RGS4 pot – RGS4 potentiation or activation | actives 0.92% (n = 310,000) | B-score at 10 µM | AID 463111 | HEK293 M3R/inducible RGS4, carbachol calcium flux Fluo4; hits give low values;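 active = B-score of the integrated calcium signal more than 4 SD below the library mean, with starting fluorescence not abnormally high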;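 also: negative B-score means reduced calcium response which marks RGS4 activation or potentiation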
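Reagent: ECmax carbachol challenge; Test system: M3R-expressing HEK293 line, RGS4 induced by doxycycline; Schedule: overnight RGS4 induction, 30 min dye load 37 °C, 20 min compound RT; Detection: calcium dye Fluo4 fluorescence; Read-out: Agonist-evoked peak-minus-minimum fluorescence over baseline, integrated ratio, B score.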
MrgX1 antagonist – antagonists of human MrgX1 receptor. MRGX1-HEK293 calcium flux, Fluo-4, BAM8-22 antagonism; hits give low values. B-score at 10 µM. AID 588676. actives 1.3% (n = 310,000);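 active = calcium-response B-score plate-corrected more than 3 library SD below zero, starting fluorescence within 5 deviations, no agonist response on first addition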;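 also: peak minus trough fluorescence over baseline after final BAM8-22 challenge near maximal dose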
Target sequence (Q96LB2 whole entry, looked up): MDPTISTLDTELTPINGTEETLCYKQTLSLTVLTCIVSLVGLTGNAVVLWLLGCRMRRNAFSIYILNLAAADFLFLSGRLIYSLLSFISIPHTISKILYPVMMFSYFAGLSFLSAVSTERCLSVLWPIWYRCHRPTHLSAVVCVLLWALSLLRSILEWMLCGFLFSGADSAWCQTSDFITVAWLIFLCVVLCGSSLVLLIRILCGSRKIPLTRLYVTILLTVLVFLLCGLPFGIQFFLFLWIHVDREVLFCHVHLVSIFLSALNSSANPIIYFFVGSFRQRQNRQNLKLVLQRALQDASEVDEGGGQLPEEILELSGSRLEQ
RGS4 block – human RGS4 inhibition; P49798; HEK293 M3R/RGS4 inducible, Fluo-4 calcium flux; hits give high values; triggered by carbachol at its EC20; B-score at 10 µM; actives 0.45% (n = 310,000); AID 463165;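 active = B-score, a plate-corrected calcium signal, over three deviations above library mean, with baseline fluorescence within five deviations of library mean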;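 also: RGS4 expression induced by doxycycline in cells with stable M3 receptor; B-score is computed from the integrated fluorescence ratio over baseline after carbachol; higher B-score means a larger calcium signal and so more RGS4 inhibition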
Target sequence (P49798 whole entry, looked up): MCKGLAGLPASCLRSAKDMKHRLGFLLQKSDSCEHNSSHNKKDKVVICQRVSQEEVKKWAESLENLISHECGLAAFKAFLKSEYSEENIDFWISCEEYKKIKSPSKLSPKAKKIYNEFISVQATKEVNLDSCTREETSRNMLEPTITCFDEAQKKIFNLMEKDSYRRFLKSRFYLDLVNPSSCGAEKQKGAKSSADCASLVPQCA
MrgX1 PAM – allosterically activates human MrgX1 receptor signaling. B-score at 10 µM. actives 0.63% (n = 310,000). MrgX1-HEK293, Fluo-4 calcium flux, FDSS; hits give high values;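 active = plate-corrected calcium response at least 3 library SD above typical, normal starting fluorescence, not activating the receptor alone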;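 also: compound read alongside a low EC10 to EC30 dose of BAM8-22 agonist; peak minus trough fluorescence over baseline measured at the second addition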
MrgX1 ag – activates human MrgX1 receptor signaling | B-score at 10 µM | MrgX1-HEK293 cells, Fluo-4 calcium fluorescence, agonist mode; hits give high values | actives 0.44% (n = 310,000) | Q96LB2;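 active = calcium response B-score plate-corrected fluorescence ratio at least 3 library SD, with starting fluorescence B-score inside 5 SD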
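Assay system: MrgX1-expressing HEK293 cells / Amount: fifteen thousand cells per well / Doses: test compound in the initial addition of three / Timing: cells plated overnight, dye loaded 0.5 h 37 °C, 0.5 h room temperature / Technique: kinetic calcium dye fluorescence, Fluo-4 NW / Control set: positive and negative controls per plate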
RGS4 block valid – validation of RGS4 inhibitors; shares compounds with RGS4 block; HEK293 M3R/RGS4, carbachol calcium Fluo-4 fluorescence; carbachol added at its EC20; 0 = buffer wells, 100 = carbachol control; calcium response, % at 10 µM; actives 65% (n = 1,700); AID 492999;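 active = duplicate-averaged calcium response above the buffer-only control mean plus 5 SD of those controls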;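 also: integrated fluorescence ratio F max minus min over baseline F0; higher response in RGS4-induced cells means RGS4 inhibition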
RGS4 uninduced – non-induced cell nonspecific activity of RGS4 inhibitors | shares compounds with RGS4 block | HEK293 M3R non-induced, carbachol calcium Fluo-4; submaximal (EC20) carbachol stimulus; buffer wells 0%, carbachol control wells 100% | activity (percent), % at 10 µM | actives 20% (n = 1,900) | AID 493000; call rule not given here;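 also: RGS4 induction absent so cells express M3R without RGS4; higher means more calcium signal and flags a non-specific hit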
RGS4 inh ctr2 – signal in non-induced cells without carbachol, RGS4 inhibitor counter-screen | shares compounds with RGS4 block | HEK293 M3R/RGS4 non-induced, Fluo-4 calcium, no carbachol; normalised: buffer wells 0%, carbachol wells 100% | calcium response (agonist-mode artifact), % at 10 µM | actives 22% (n = 1,900);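 active = duplicate-averaged calcium rise in uninduced cells above buffer wells' mean plus 5 SD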
Numbers without * were called inactive; i = inactive; · = not tested or not shown. Hits are enriched below; roughly 3.8% of the tested compounds scored in any of these assays.

SMILES | Hep lipid drop | RGS4 pot | MrgX1 antagonist | RGS4 block | MrgX1 PAM | MrgX1 ag | RGS4 block valid | RGS4 uninduced | RGS4 inh ctr2
CCOC(=O)COc1ccc2ccccc2c1/C=C/[N+](=O)[O-] | 3 | i | i | i | i | i | · | · | ·
O=c1oc2ccccc2c(O)c1/C=C1\C=Nc2ccccc21 | · | i | i | 22* | i | i | 66%* | i | 48%*
CCCCNC(=O)C(Cc1ccccc1)NS(=O)(=O)c1ccc2c(c1)c(=O)n(C)c(=O)n2C (stereo not drawn) | · | · | i | · | i | i | · | · | ·
CCN1CCN(C(=O)C2CCC(=O)N(Cc3cccc(C(F)(F)F)c3)C2)CC1 (stereo not drawn) | -4 | i | i | i | i | i | · | · | ·
O=[N+]([O-])c1ccc(Oc2ccc(S(=O)(=O)N3CCOCC3)cc2)cc1 | 5 | i | i | i | i | i | · | · | ·
O=C(CN1C(=O)S/C(=C\C=C\c2ccccc2)C1=O)Nc1ccc(O)cc1 | -12 | i | i | i | i | i | i | i | 7.5%*
COc1cc(/C=C2\C(=O)ON=C2c2ccccc2)cc(Cl)c1O | 3 | -7.9* | i | 13* | i | 90* | 40%* | i | 253%*
Cc1ccc(N(Cc2cc3ccc(C)cc3[nH]c2=O)C(=O)c2ccco2)c(C)c1 | -3 | i | i | i | i | i | i | i | i
COc1ccc(OC)c(C2=Nn3c(nnc3C3CCCCC3)SC2)c1 | -5 | i | i | i | i | i | · | · | ·
Cc1ncc(CO)c(/C=N/NC(=O)c2cc3c(s2)CCCC3)c1O | -6 | i | i | 7.2* | i | i | 102%* | 78%* | 35%*
CCN(CC)c1ccc(N=Cc2cc(Br)ccc2O)cc1 | 0 | i | i | i | i | i | · | · | ·
O=P(c1ccccc1)(c1ccccc1)c1cc(S(=O)(=O)O)ccc1O | 11 | i | i | i | i | i | · | · | ·
CCN(CC)C(=O)CCCc1c[nH]c2ccccc12 | 12 | i | i | i | i | i | · | · | ·
O=c1[nH]c2cc3c(cc2cc1CN(Cc1cccs1)Cc1nnnn1Cc1ccco1)OCCO3 | · | i | i | 7* | i | i | i | i | i
Cc1ccc(C(=O)O)cc1NC(=S)NC(=O)c1ccc(-c2ccc(Cl)cc2)o1 | -6 | i | i | i | i | i | · | i | i
CCOC(=O)c1ccc(N=c2sc(C(=O)OC)cc(=O)n2Cc2ccco2)cc1 | 8 | i | i | i | i | i | i | i | i
CCc1ccc2c(Cl)c(C(=O)N/N=C/c3c[nH]c4ccccc34)sc2c1 | · | i | i | 4.8* | i | i | 18%* | 40%* | 8.5%*
N#Cc1c(-c2ccco2)cc(C2CC2)nc1N | · | i | i | 5* | i | i | 5.0%* | i | i
O=C(NCC1CCCN1S(=O)(=O)c1cccs1)C(=O)Nc1ccccc1 (stereo not drawn) | · | i | i | i | i | i | · | · | ·
Oc1ccc(C[C@@H]2CNCCN2CCC23CC4CC(CC(C4)C2)C3)cc1 | · | i | i | i | i | i | · | i | 16%*
CC(=O)Nc1ccc(NC(=O)CSc2nnc(NC(=O)Cc3ccc(F)cc3)s2)cc1 | 2 | i | i | i | i | i | · | · | ·
O=C(CC1C(=O)NCCN1C(=O)Nc1ccccc1)Nc1cccc(Cl)c1 (stereo not drawn) | 19 | i | i | i | i | i | i | i | i
COc1ccc(C(=O)/C=C/c2ccc(O)cc2)c(O)c1CC=C(C)C | 0 | i | i | 6.4* | i | i | 19%* | i | i
Cn1c(=O)c2[nH]c(N3CCCCC3)nc2n(C)c1=O | 25 | i | i | i | i | i | · | · | ·
CC1CC(C)CN(CCCNC(=O)Cn2ncc3c(=O)oc4ccccc4c32)C1 (stereo not drawn) | · | i | i | i | i | i | · | · | ·
SMILES | Hep lipid drop | RGS4 pot | MrgX1 antagonist | RGS4 block | MrgX1 PAM | MrgX1 ag | RGS4 block valid | RGS4 uninduced | RGS4 inh ctr2
O=S(=O)(c1cccc(F)c1)N1CCN(C(=S)NCC2CCCO2)CC1 (stereo not drawn) | -1 | i | i | i | i | i | · | · | ·
O=C(CN(C(=O)CNS(=O)(=O)c1ccc(F)cc1)c1ccccc1)NCc1ccco1 | -16 | i | i | i | i | i | i | i | i
COc1ccc(Nc2nc(N3CCCC3)nc(N3CCCC3)n2)c(OC)c1 | -11 | i | i | i | i | i | i | i | i
Cc1ccc(SC(CC(=O)c2ccc(C)cc2)C(=O)O)cc1 (stereo not drawn) | -12 | i | i | 4.7* | i | i | 8.0%* | i | i
O=C(NCc1ccccn1)c1ccc(Cl)cc1Cl | -1 | i | i | i | i | i | · | · | ·
C=CCNC(=O)CN1C(=O)C2C3c4ccccc4C(c4ccccc43)C2C1=O (stereo not drawn) | 0 | i | i | i | i | i | · | · | ·
CC1(C)CC(=O)C2=C(C1)OC1=C(C(=O)CC(C)(C)C1)C2c1ccc(O)c([N+](=O)[O-])c1 | -2 | i | i | i | i | i | · | · | ·
CC(=O)Oc1ccc([C@@H]2COc3c(ccc4c3C=CC(C)(C)O4)C2)c(OC(C)=O)c1 | · | i | i | 6.1* | i | i | 17%* | i | i
Cc1cc2ccccc2n1CCNC(=O)c1cccs1 | -22 | i | i | i | i | i | · | · | ·
O=C(O)CCCN1C(=O)/C(=C\C(Cl)=C\c2ccccc2)SC1=S | -63 | i | i | 15* | i | i | 44%* | i | i
CC1=CC(=O)N(c2ccn(C)n2)C1=O | 18 | i | i | i | i | i | · | · | ·
NC(=O)N/N=C/c1c(Sc2nnnn2-c2ccccc2)nc2ccccn2c1=O | 6 | i | i | 12* | i | i | 11%* | i | i
